Measured values pooled from the literature.
Compare with care: the assays were run in different laboratories.
Target: Insulin receptor-related protein (INSRR, Homo sapiens, UniProt P14616)

Structure (SMILES)	read-out	action	method	concentration	measurement	result
O=C(Nc1cnn(-c2csc(C(=O)NC3COC3)c2)c1)Nc1ccccc1Cl	enzyme activity	inhibitor	–	5 µM	remaining activity	96%
CC(C)CC(=O)N1CCc2nc(-c3ccc(Br)cc3)nc(N(C)Cc3ccccc3)c2C1	cell-free assay	–	competition with immobilised ligand	0.1 µM	remaining binding	100%
O=C1NC(=O)c2cc(Nc3ccc(F)cc3)c(Nc3ccc(F)cc3)cc21	cell-free assay	–	–	0.5 µM	remaining signal	111%
COc1cc(-c2cn(C3CCc4c(F)cccc4N(CC(F)(F)F)C3=O)nn2)ccc1-n1cnc(C)c1 (stereo not shown)	cell-free assay	–	competition with immobilised ligand	1 µM	remaining binding	100%
COc1cc(Nc2cnc(C#N)c(O[C@H](C)CN(C)C)n2)ncc1-c1cnn(C)c1	enzyme activity	inhibitor	radiometric	10 µM	remaining activity	89%
COc1cc2ncnc(Nc3ccc(Oc4ccccc4)c(C)c3C)c2cc1OC	enzyme activity	inhibitor	–	1 µM	inhibition	2%
Cc1ccc(C(=O)Nc2ccc(CN3CCN(C)CC3)c(C(F)(F)F)c2)cc1C#Cc1cnc2cccnn12	cell-free assay	–	–	23.5 nM	remaining signal	100%
CNC(=O)c1cc(Oc2ccc(NC(=O)Nc3ccc(Cl)c(C(F)(F)F)c3)cc2)ccn1	enzyme activity	inhibitor	–	10 µM	inhibition	8%
Oc1cccc(-c2nc(N3CCOCC3)c3oc4ncccc4c3n2)c1	enzyme activity	inhibitor	–	10 µM	remaining activity	89%
COc1cc(/C=C/C(=O)CC(=O)/C=C/c2ccc(O)c(OC)c2)ccc1O	enzyme activity	inhibitor	–	1 µM	activity vs control	84%
CC/C(=N\NC(=O)NCc1cccc(O)c1)c1ccc(O)c(C)c1O	enzyme activity	inhibitor	–	0.1 µM	inhibition	1.7%
Cn1c(=O)n(-c2ccc(C(C)(C)C#N)cc2)c2c3cc(-c4cnc5ccccc5c4)ccc3ncc21	enzyme activity	inhibitor	–	10 µM	remaining activity	80%
CC1=C(C#N)C(c2ccc3c(c2)c(NC(=O)c2ccccc2C)nn3C)C(C#N)=C(C)N1	cell-free assay	–	competition with immobilised ligand	1 µM	remaining binding	100%
CN1CC(Oc2cnc(C#N)cc2-c2ccn3nc(NC(=O)C4CC4)cc3c2)C1	enzyme activity	inhibitor	–	1 µM	inhibition	-4%
O=C(O)[C@@H]1[C@@H](Cn2nnc3ccccc3c2=O)CC[C@H]1C(=O)c1ccc(OCCC2CCOCC2)cc1	cell-free assay	–	competition with immobilised ligand	1 µM	remaining binding	100%
Cc1ccc(NC(=O)c2ccc(C)c(C(F)(F)F)c2)cc1C#Cc1nn(C2CCC(O)CC2)c2ncnc(N)c12 (stereo not shown)	cell-free assay	–	–	10 µM	remaining signal	107%
Cc1ccc(Nc2nccc(N(C)c3ccc4c(C)n(C)nc4c3)n2)cc1S(N)(=O)=O	enzyme activity	inhibitor	–	0.3 µM	inhibition	-22%
Nc1nc(NC2CCCCC2)sc1C(=O)c1ccccc1	enzyme activity	inhibitor	–	10 µM	remaining activity	25%
COc1ccc(COc2ccc(Cc3cnc(N)nc3N)cc2OC)cc1	cell-free assay	–	–	0.5 µM	remaining signal	99.4%
CC(C)(C)c1nc(-c2cccc(NS(=O)(=O)c3c(F)cccc3F)c2F)c(-c2ccnc(N)n2)s1	enzyme activity	inhibitor	radiometric	1 µM	remaining activity	103%
CCOC(=O)c1cc2cc(-c3cc(C(=O)NCc4ccc(C(=O)O)cc4)nn3C)ccc2[nH]1	cell-free assay	–	competition with immobilised ligand	0.1 µM	remaining binding	77%
CCN(CC)c1ccc(C2=NNC(=O)CC2C)cc1[N+](=O)[O-] (stereo not shown)	enzyme activity	inhibitor	–	10 µM	remaining activity	97%
O=C(NC[C@@H]1[C@H]2CN(C(=O)OCc3cc(C(F)(F)F)cc(C(F)(F)F)c3)C[C@@H]12)c1ccc2[nH]nnc2c1	cell-free assay	–	competition with immobilised ligand	1 µM	remaining binding	83%
O=C(Nc1cnn(-c2csc(C(=O)NC3COC3)c2)c1)Nc1c(F)cccc1Cl	enzyme activity	inhibitor	–	5 µM	remaining activity	75.9%
CN([C@@H]1CCc2c(CC(=O)O)c3cc(S(C)(=O)=O)ccc3n2C1)S(=O)(=O)c1ccc(F)cc1	cell-free assay	–	competition with immobilised ligand	1 µM	remaining binding	100%
Nc1ncnc2occ(-c3ccc(NC(=O)Nc4cc(C(F)(F)F)ccc4F)cc3)c12	cell-free assay	–	–	20 µM	remaining signal	0.85%
O=C(Nc1cccnn1)N1CCC(=Cc2cccc(Oc3ccc(C(F)(F)F)cn3)c2)CC1	cell-free assay	–	competition with immobilised ligand	1 µM	remaining binding	100%
CCN(CC)CCNC(=O)c1c(C)[nH]c(/C=C2\C(=O)Nc3ccc(F)cc32)c1C	enzyme activity	inhibitor	–	0.3 µM	inhibition	25%
